pIC50, pKi: −log10 of the molar value. The source made the active and inactive calls.
How the values were obtained:
Rattus norvegicus [1] = organism: Rattus norvegicus; experiment: Selectivity ratio of Ki for rat brain DOR to Ki for rat brain MOR
[2] = target: Delta-type opioid receptor (Mus musculus, UniProt P32300); experiment: Activation of DOR in mouse vas deferens
Summary of the method: (§1)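 Isolated guinea pig ileum (MOR) and mouse vas deferens (DOR) bioassays. A [Leu5]enkephalin standard dose-response curve was run on each tissue preparation, and test IC50 values were normalized to it. Values are means of 3-4 experiments.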

[3] = target: Delta-type opioid receptor (Rattus norvegicus, UniProt P33533); experiment: Displacement of [3H]DSLET from rat brain DOR after 2 hrs
Summary of the method: (§2)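 Rat brain membranes were incubated 2 h at 0 °C with 0.72 nM [3H]DAMGO (MOR) or 0.78 nM [3H]DSLET (DOR). IC50 came from log-dose displacement curves.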

Mu-type opioid receptor [4] = target: Mu-type opioid receptor (Rattus norvegicus, UniProt P33535); experiment: Displacement of [3H]DAMGO from rat brain MOR after 2 hrs; summary of the method: as §2
Substance-P receptor [5] = target: T1, Substance-P receptor (Homo sapiens, UniProt P25103); experiment: Displacement of [3H]SP from human NK1 receptor expressed in CHO cells after 20 mins by liquid scintillation counting analysis; format: cell-based
Summary of the method: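 Membranes from hNK1/CHO cells (20 µg) were incubated with 0.4 nM [3H]SP and six test concentrations in duplicate. Buffer was 50 mM Tris pH 7.4 with 5 mM MgCl2, bacitracin, bestatin, captopril and PMSF, for 20 min at 25 °C. Nonspecific binding was defined with 10 µM SP. Samples were filtered on PEI-soaked GF/B, counted by scintillation, three independent experiments. Ki by Cheng-Prusoff from nonlinear-regression IC50.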

Mu-type opioid receptor [6] = target: Mu-type opioid receptor (Cavia porcellus, UniProt P97266); experiment: Activation of MOR in guinea pig ileum; format: tissue-based; summary of the method: as §1
Rattus norvegicus [7] = organism: Rattus norvegicus; experiment: Reduction of hyperalgesia in Wistar rat chronic constriction injury model at 1 nmol, it measured 7 days post CCI challenge by cold plate test; format: functional, organism-based
Summary of the method: (§3)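 In catheterized male Wistar rats with sciatic CCI, a single i.t. dose in water for injection was given on day 7. Thermal hyperalgesia was measured 30 min later as latency to hind-paw shake on a 5 °C cold plate. Data are %MPE, 6-12 rats/group, ANOVA with Bonferroni.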

Rattus norvegicus [8] = organism: Rattus norvegicus; experiment: Antinociceptive activity in Wistar rat at 0.001 to 0.1 nmol, it after 30 mins by tail flick test; format: functional, organism-based
Summary of the method: (§4)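 Naive male Wistar rats (250-300 g) with i.t. catheters received a single i.t. injection in water for injection (5 µl plus 10 µl flush), 7 days after catheter implantation. Tail-flick latency to a light-bulb heat stimulus at two-thirds of tail length was read 30 min post-dose (timepoints up to 180 min), with a 9 s cut-off. Data are %MPE = (TL-BL)/(cut-off-BL)×100, 7-12 rats/group, ANOVA with Bonferroni.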

Rattus norvegicus [9] = organism: Rattus norvegicus; experiment: Antiallodynic effect in Wistar rat chronic constriction injury model at 0.001 to 1 nmol, it measured 7 days post CCI challenge by Von Frey test; format: functional, organism-based
Summary of the method: (§5)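 Male Wistar rats (300-350 g) with i.t. catheters (L4-L6) had CCI made by four loose silk ligatures on the right sciatic nerve. On day 7 they received a single i.t. dose in water for injection. Mechanical allodynia was measured 30 min later with an automatic von Frey device (0.5-26 g) on the midplantar hind paw. Data are %MPE, 6-12 rats/group, ANOVA with Bonferroni.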

[10] = target: Mu-type opioid receptor (Cavia porcellus) (UniProt P97266); experiment: Antagonist activity at MOR in guinea pig ileum; format: tissue-based
[11] = target: Mu-type opioid receptor (Cavia porcellus) (UniProt P97266); experiment: Partial agonist activity at MOR in guinea pig ileum; format: tissue-based; summary of the method: as §1
Rattus norvegicus [12] = organism: Rattus norvegicus; experiment: Toxicity in Wistar rat chronic constriction injury model at 1 nmol, it measured 7 days post CCI challenge; format: organism-based; details: in vivo, icv_or_intrathecal, 168 h
Rattus norvegicus [13] = organism: Rattus norvegicus; experiment: Antiallodynic effect in Wistar rat chronic constriction injury model at 0.1 to 1 nmol, it measured 7 days post CCI challenge by Von Frey test; format: functional, organism-based; summary of the method: as §5
Rattus norvegicus [14] = experiment: Antiallodynic effect in it dosed Wistar rat measured 7 days post CCI challenge by Von Frey test; format: functional; summary of the method: as §5
Rattus norvegicus [15] = experiment: Reduction of hyperalgesia in it dosed Wistar rat measured 7 days post CCI challenge by cold plate test; format: functional; summary of the method: as §3
Rattus norvegicus [16] = organism: Rattus norvegicus; experiment: Antinociceptive activity in Wistar rat at 1 nmol, it after 30 mins by tail flick test; format: functional; summary of the method: as §4
Rattus norvegicus [17] = organism: Rattus norvegicus; experiment: Toxicity in Wistar rat chronic constriction injury model at 9.5 nmol, it measured 7 days post CCI challenge; format: organism-based; details: in vivo, icv_or_intrathecal, 168 h
Rattus norvegicus [18] = experiment: Antiallodynic effect in Wistar rat chronic constriction injury model assessed as tolerance to neuropathic pain at 1 nmol, it qd for 6 days administered from 7 days post CCI challenge to day 13 by cold plate test; format: functional, organism-based
Summary of the method: (§6)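 CCI Wistar rats received once-daily i.t. injections (morphine 3.5 nmol, hybrids 1 nmol, in water for injection) from day 7 to day 13 after CCI. Von Frey and 5 °C cold plate tests were run 30 min after each dose. Data are %MPE and AUC, 12-16 rats/group, ANOVA with Bonferroni.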

Rattus norvegicus [19] = experiment: Antinociceptive activity in it dosed Wistar rat after 30 mins by tail flick test; format: functional; summary of the method: as §4
Rattus norvegicus [20] = experiment: Antiallodynic effect in Wistar rat chronic constriction injury model assessed as tolerance to neuropathic pain at 1 nmol, it qd for 6 days administered from 7 days post CCI challenge to day 13 by Von Frey test; format: functional, organism-based; summary of the method: as §6
Rattus norvegicus [21] = organism: Rattus norvegicus; experiment: Antinociceptive activity in Wistar rat at 0.1 to 1 nmol, it after 30 mins by tail flick test; format: functional, organism-based; summary of the method: as §4
Rattus norvegicus [22] = organism: Rattus norvegicus; experiment: Antiallodynic effect in Wistar rat chronic constriction injury model at 1 nmol, it measured 7 days post CCI challenge by Von Frey test; format: functional; summary of the method: as §5
Rattus norvegicus [23] = experiment: Toxicity in Wistar rat assessed as seizures at 9.5 nmol, iv; format: organism-based; details: in vivo
Rattus norvegicus [24] = experiment: Toxicity in Wistar rat assessed as death at 9.5 nmol, iv; format: organism-based; details: in vivo
Rattus norvegicus [25] = experiment: Antinociceptive activity in Wistar rat up to 1.21 umol/kg, iv after 30 mins by tail flick test; format: functional, organism-based
Rattus norvegicus [26] = organism: Rattus norvegicus; experiment: Antinociceptive activity in Wistar rat at 1 to 50 nmol, it after 30 mins by tail flick test; format: functional, organism-based
Summary of the method: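 Male Wistar rats (250-300 g), naive, with chronic i.t. catheters inserted through the atlanto-occipital membrane to L4-L6 under pentobarbital anaesthesia. Tested on day 7 after implantation. Drug in water for injection was given as a single 5 µl i.t. injection, then 10 µl flush. Tail-flick (light-bulb heat at two-thirds tail length, 9 s cut-off) was read 30 min post-dose. Values are %MPE vs baseline; 7-12 rats/group; ANOVA/Bonferroni.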

Substance-P receptor [27] = target: T1, Substance-P receptor; experiment: Antagonist activity at human NK1 receptor expressed in CHO cells by luminescence assay in presence of SP peptide; format: cell-based; details: read-out: pA2 (converted)

Delta-type opioid receptor (Rattus norvegicus, UniProt P33533), sequence (P33533 whole entry): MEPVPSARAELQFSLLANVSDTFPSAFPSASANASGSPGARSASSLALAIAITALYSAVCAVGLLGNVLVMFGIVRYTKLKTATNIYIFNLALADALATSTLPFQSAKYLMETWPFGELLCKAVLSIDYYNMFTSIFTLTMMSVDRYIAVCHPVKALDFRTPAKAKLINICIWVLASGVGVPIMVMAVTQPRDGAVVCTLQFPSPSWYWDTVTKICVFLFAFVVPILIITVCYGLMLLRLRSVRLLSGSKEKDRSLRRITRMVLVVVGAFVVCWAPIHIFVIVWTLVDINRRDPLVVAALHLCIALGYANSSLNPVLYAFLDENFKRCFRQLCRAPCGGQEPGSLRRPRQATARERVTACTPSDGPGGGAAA
Mu-type opioid receptor (Cavia porcellus, UniProt P97266), sequence (P97266 whole entry): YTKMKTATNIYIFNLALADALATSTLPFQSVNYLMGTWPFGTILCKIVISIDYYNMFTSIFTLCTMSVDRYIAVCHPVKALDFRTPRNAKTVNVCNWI
Delta-type opioid receptor (Mus musculus, UniProt P32300), sequence (P32300 whole entry): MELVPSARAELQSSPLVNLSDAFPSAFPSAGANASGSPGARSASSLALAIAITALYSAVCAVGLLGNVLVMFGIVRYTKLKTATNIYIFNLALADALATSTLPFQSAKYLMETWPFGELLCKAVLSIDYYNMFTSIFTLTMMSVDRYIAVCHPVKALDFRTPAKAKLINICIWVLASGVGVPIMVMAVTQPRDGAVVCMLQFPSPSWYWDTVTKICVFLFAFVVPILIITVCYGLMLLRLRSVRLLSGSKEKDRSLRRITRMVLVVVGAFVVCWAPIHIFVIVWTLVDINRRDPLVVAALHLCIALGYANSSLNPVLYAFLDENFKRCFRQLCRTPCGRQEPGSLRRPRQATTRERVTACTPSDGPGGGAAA
Mu-type opioid receptor (Rattus norvegicus, UniProt P33535), sequence (P33535 whole entry): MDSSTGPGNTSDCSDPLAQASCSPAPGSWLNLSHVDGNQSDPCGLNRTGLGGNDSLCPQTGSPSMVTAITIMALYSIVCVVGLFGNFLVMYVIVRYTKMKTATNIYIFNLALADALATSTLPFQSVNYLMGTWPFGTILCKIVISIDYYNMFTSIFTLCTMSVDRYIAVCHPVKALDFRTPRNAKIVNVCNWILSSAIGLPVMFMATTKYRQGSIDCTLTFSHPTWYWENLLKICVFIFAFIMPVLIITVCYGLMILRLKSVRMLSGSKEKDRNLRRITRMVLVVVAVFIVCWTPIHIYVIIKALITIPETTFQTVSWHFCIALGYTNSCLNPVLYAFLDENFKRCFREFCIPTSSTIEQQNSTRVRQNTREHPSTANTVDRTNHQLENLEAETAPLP
T1 sequence (P25103 whole entry): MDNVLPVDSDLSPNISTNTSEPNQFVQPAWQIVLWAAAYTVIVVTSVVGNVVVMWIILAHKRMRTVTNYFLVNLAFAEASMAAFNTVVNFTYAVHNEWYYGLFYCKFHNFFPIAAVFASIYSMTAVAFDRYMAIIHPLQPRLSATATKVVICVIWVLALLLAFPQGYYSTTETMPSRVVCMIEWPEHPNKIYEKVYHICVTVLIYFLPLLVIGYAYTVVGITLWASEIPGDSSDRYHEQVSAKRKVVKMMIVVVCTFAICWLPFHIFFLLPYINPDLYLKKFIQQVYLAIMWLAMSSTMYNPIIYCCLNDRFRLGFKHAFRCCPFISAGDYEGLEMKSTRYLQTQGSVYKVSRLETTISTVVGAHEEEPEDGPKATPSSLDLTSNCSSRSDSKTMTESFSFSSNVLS
Mu-type opioid receptor (Cavia porcellus), sequence (P97266 whole entry): as the sequence (P97266 whole entry) above

SMILES	Ratio Ki (Rattus norvegicus [1])	pIC50 [2]	pKi [3]	pKi (Mu-type opioid receptor [4])	pKi (Substance-P receptor [5])	pIC50 (Mu-type opioid receptor [6])	Activity (Rattus norvegicus [7])	further results
Cc1cc(O)cc(C)c1C[C@H](N)C(=O)N[C@H](CCCNC(=N)N)C(=O)N[C@H]1Cc2ccccc2CN(CC(=O)NCc2ccccc2)C1=O	4.4	8.46	9.21	9.85	5.21	8.35		
Cc1cc(O)cc(C)c1C[C@H](N)C(=O)N[C@H](CCCNC(=N)N)C(=O)N[C@H]1Cc2ccccc2CN(CC(N)=O)C1=O	4						Active	Activity (Rattus norvegicus [8]): Active; Activity (Rattus norvegicus [9]): Active
Cc1cc(O)cc(C)c1C[C@H](N)C(=O)N[C@H](CCCNC(=N)N)C(=O)N[C@H]1Cc2ccccc2CN(CC(=O)N(Cc2cc(C(F)(F)F)cc(C(F)(F)F)c2)CC(C)C)C1=O		7.84			7.46			Ke [10]: 12.7 nM; Activity [11]: 19.7 nM
Cc1cc(O)cc(C)c1C[C@H](N)C(=O)N[C@H](CCCNC(=N)N)C(=O)N[C@H]1Cc2ccccc2CN(CCC(=O)N(Cc2ccccc2)CC(C)C)C1=O					6.51			
Cc1cc(O)cc(C)c1C[C@H](N)C(=O)N[C@H](CCCNC(=N)N)C(=O)N[C@H]1Cc2ccccc2CN(CC(=O)N(C)Cc2cc(C(F)(F)F)cc(C(F)(F)F)c2)C1=O	25						Active	Activity (Rattus norvegicus [12]): Non-toxic; Activity (Rattus norvegicus [13]): Active; ED50 (Rattus norvegicus [14]): 1.05 nmol; ED50 (Rattus norvegicus [15]): 1.14 nmol; MPE (Rattus norvegicus [16]): 30%; Activity (Rattus norvegicus [17]): Toxic; Activity (Rattus norvegicus [18]): Active; ED50 (Rattus norvegicus [19]): 1.66 nmol; Activity (Rattus norvegicus [20]): Active; Activity (Rattus norvegicus [21]): Active; MPE (Rattus norvegicus [22]): 60%
Cc1cc(O)cc(C)c1C[C@H](N)C(=O)N[C@H](CCCNC(N)=O)C(=O)N[C@H]1Cc2ccccc2CN(CCC(=O)N(C)Cc2ccccc2)C1=O	1.7	9.48	9.32	9.55	5.52	9.02		
CC(=O)N[C@H]1Cc2ccccc2CN(CC(=O)N(C)Cc2cc(C(F)(F)F)cc(C(F)(F)F)c2)C1=O							Active	Activity (Rattus norvegicus [13]): Active; Activity (Rattus norvegicus [23]): Toxic; Activity (Rattus norvegicus [24]): Toxic; Activity (Rattus norvegicus [25]): inactive; Activity (Rattus norvegicus [26]): Active
Cc1cc(O)cc(C)c1C[C@H](N)C(=O)N[C@H](CCCNC(=N)N)C(=O)N[C@H]1Cc2ccccc2CN(CCC(=O)N(C)Cc2cc(C(F)(F)F)cc(C(F)(F)F)c2)C1=O	25.3	8.21	8.67	10.10	7.22	7.95		Kb (Substance-P receptor [27]): 912 nM

— ChEMBL document CHEMBL3407477, “Synthesis and biological evaluation of compact, conformationally constrained bifunctional opioid agonist - neurokinin-1 antagonist peptidomimetics” (Eur J Med Chem, 2015)
